In brackets after ≈: the same amount, converted by molar mass. Marks after values point to notes of the source that are not given here. Each block holds one compound with its values, some of them ahead of it.
What was measured:
Assay type in all cases: cell-based
[1] = tested on: Candida albicans (MTCC 227); test: microbe, parasite or virus in culture; settings: for diameter of the inhibition zone, C. albicans: 0.1 mL of 50 mg mL^-1 in DMSO per 8 mm well, 18-24 h, NA = no activity
[2] = tested on: Staphylococcus aureus (MTCC 740); settings: 0.1 mL of 50 mg mL^-1 in DMSO per 8 mm well, 18-24 h; NA = no activity
[3] = tested on: methicillin resistant Staphylococcus aureus (MRSA); test: Minimum inhibitory concentration, agar dilution method; settings: 24 h, read-out: Minimum inhibitory concentration, MRSA
How it was run: (§1)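 Bacteria were grown from a loopful in broth at 37 °C for 4 h and adjusted to McFarland turbidity, about (1 to 2) × 10^8 CFU per mL. Test compound in DMSO was mixed into Muller Hinton agar over 0.001–2 mg mL−1. Plates were swab-inoculated with 0.1 mL culture and held at 37 °C for 24 h. MIC was the lowest concentration preventing visible growth, with DMSO as control.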

[4] = tested on: Enterococcus faecalis (MTCC 439); test: microbe, parasite or virus in culture
[5] = tested on: Shigella flexneri (MTCC 1457); test: Minimum inhibitory concentration, agar dilution method
How it was run: as §1

[6] = tested on: Staphylococcus epidermidis (MTCC 435); settings: 0.1 mL of 50 mg mL^-1 in DMSO per 8 mm well, 18-24 h; NA = no activity
[7] = tested on: Shigella flexneri (MTCC 1457); test: microbe, parasite or virus in culture
[8] = tested on: Staphylococcus aureus (MTCC 740); test: Minimum inhibitory concentration, agar dilution method; settings: MTCC740, 24 h, read-out: Minimum inhibitory concentration, S. Aureus
[9] = tested on: methicillin resistant Staphylococcus aureus (MRSA); test: microbe, parasite or virus in culture; settings: for diameter of the inhibition zone, MRSA: 0.1 mL of 50 mg mL^-1 in DMSO per 8 mm well, 18-24 h, NA = no activity
[10] = tested on: Enterococcus faecalis (MTCC 439); test: Minimum inhibitory concentration, agar dilution method; settings: MTCC439, 24 h, read-out: Minimum inhibitory concentration, E. faecalis
[11] = tested on: Staphylococcus epidermidis (MTCC 435); test: as above; settings: MTCC435, 24 h, read-out: Minimum inhibitory concentration, S. epidermidis
[12] = tested on: human osteosarcoma cell line MG63; test: Antitumor MTT assay
[13] = tested on: Candida albicans (MTCC 227); test: Minimum inhibitory concentration, agar dilution method; settings: Muller Hinton agar, 25 °C, 24 h
[14] = 0.1 mL of 50 mg mL^-1 in DMSO per 8 mm well, 18-24 h, NA = no activity

Compound: C[C@@H]1[C@H](O)[C@@H](C)/C=C/C=C/C=C/C=C/C=C/C=C/C=C/[C@H](O[C@@H]2O[C@H](C)[C@@H](O)[C@H](N)[C@@H]2O)C[C@@H]2O[C@](O)(C[C@@H](O)C[C@@H](O)[C@H](O)CC[C@@H](O)C[C@@H](O)CC(=O)O[C@H]1C)C[C@H](O)[C@H]2C(=O)O [Amphotericin B]
diameter of the inhibition zone, C. albicans [1]: 34 ^d mm | zone of inhibition at 50 µg/mL ([1]; Candida albicans, MTCC227, read-out: diameter of the inhibition zone, C. albicans): 34 mm

Compound: S=c1[nH]c2ccccc2[nH]1 [BzimSH, benz-imidazoline-2-thione]
diameter of the inhibition zone, C. albicans [1]: 13 mm

Compound: CNC(C)C1CCC(N)C(OC2C(N)CC(N)C(OC3OCC(C)(O)C(NC)C3O)C2O)O1 (stereo not drawn) [Gentamicin, reference compound]
diameter of the inhibition zone, S. aureus [2]: 26 ^d mm | MIC [3]: 10 µg/mL (≈ 20.9 µM) | diameter of the inhibition zone, E. faecalis [4, 14]: 27 ^d mm | zone of inhibition at 50 µg/mL ([4]; Enterococcus faecalis, MTCC439, read-out: diameter of the inhibition zone, E. faecalis): 27 mm | Minimum inhibitory concentration, S. flexneri ([5]; Muller Hinton agar, 37 °C, 24 h): 5 µg/mL (≈ 10.5 µM) | MIC ([5]; Shigella flexneri, MTCC1457, 24 h, read-out: Minimum inhibitory concentration, S. flexneri, Muller Hinton agar, 37 °C, 24 h): 7 µg/mL (≈ 14.7 µM) | diameter of the inhibition zone, S. epidermidis [6]: 25 ^d mm | diameter of the inhibition zone, S. flexneri [7, 14]: 34.5 ^d mm | zone of inhibition at 50 µg/mL ([7]; Shigella flexneri, MTCC1457, read-out: diameter of the inhibition zone, S. flexneri): 34.5 mm | MIC [8]: 0.5 µg/mL (≈ 1.05 µM) | diameter of the inhibition zone, MRSA [9]: 33 ^d mm | zone of inhibition at 50 µg/mL ([9]; Staphylococcus aureus, MRSA, read-out: diameter of the inhibition zone, MRSA): 33 mm | MIC [10]: 30 µg/mL (≈ 62.8 µM) | MIC [11]: 30 µg/mL (≈ 62.8 µM)

Compound: c1ccc(P(c2ccccc2)c2ccccc2)cc1 [PPh3, triphenylphosphine, reference compound]
IC50 ([12]; Homo sapiens, MG-63, 24 h): > 100 µM

Compound: S=c1cccc[nH]1 [PySH, pyridine-2-thione, reference compound]
IC50 ([12]; Homo sapiens, MG-63, 24 h): 29.7 µM

IC50 ([12]; Homo sapiens, MG-63, 24 h): 44.3 µM
Compound: O=c1cc[nH]c(=S)[nH]1 [tucH2, 2-thiouracil, reference compound]
diameter of the inhibition zone, S. epidermidis [6]: inactive

IC50 ([12]; MG63 cells, 24 h exposure, MTT, 570 nm): 7.62 µM
Compound: [Ag2(purSH2)2(dppm)2](NO3)2·2H2O [Complex 5]
diameter of the inhibition zone, S. aureus [2]: 12 mm | diameter of the inhibition zone, S. epidermidis [6]: 12 mm | Minimum inhibitory concentration, C. albicans [13]: 50 µg/mL | diameter of the inhibition zone, C. albicans [1]: 17 mm

Compound: purine-6-thione [purSH2, reference compound]
diameter of the inhibition zone, S. aureus [2]: 13 mm | diameter of the inhibition zone, S. epidermidis [6]: inactive | diameter of the inhibition zone, MRSA [9]: 18 mm | diameter of the inhibition zone, C. albicans [1]: inactive

Source: article PMC9066168 (RSC Advances, 2019)
